This note sets out measurements from ChEMBL document CHEMBL5316351, “Development of a Covalent Inhibitor of c-Jun N-Terminal Protein Kinase (JNK) 2/3 with Selectivity over JNK1” (J Med Chem, 2023).

Molecules are shown by their SMILES. Calls of active or inactive are those of the source. The rule behind the calls is not given here.

Data set [1] concerns the target T1, Mitogen-activated protein kinase 14 (Homo sapiens, UniProt Q16539). The data set can be described thus: Inhibition of Nano-Luc fused p38alpha (unknown origin) expressed in HEK293T cells pretreated for 3 hrs followed by K5-tarcer addition and measured after 1 hr by NanoBRET assay. As to conditions: time 4.0 hrs. The format is cell-based.
Data set [2] deals with T2, Mitogen-activated protein kinase 9 (Homo sapiens, UniProt P45984). The experiment in a line: Inhibition of Nano-Luc fused JNK2 (unknown origin) expressed in HEK293T cells pretreated for 3 hrs followed by K5-tarcer addition and measured after 1 hr by NanoBRET assay. The format is cell-based. In general terms: BRET reads energy transfer from a luciferase to a nearby fluorophore.
Target sequence in this assay (P45984 whole entry, the tested form may be a part): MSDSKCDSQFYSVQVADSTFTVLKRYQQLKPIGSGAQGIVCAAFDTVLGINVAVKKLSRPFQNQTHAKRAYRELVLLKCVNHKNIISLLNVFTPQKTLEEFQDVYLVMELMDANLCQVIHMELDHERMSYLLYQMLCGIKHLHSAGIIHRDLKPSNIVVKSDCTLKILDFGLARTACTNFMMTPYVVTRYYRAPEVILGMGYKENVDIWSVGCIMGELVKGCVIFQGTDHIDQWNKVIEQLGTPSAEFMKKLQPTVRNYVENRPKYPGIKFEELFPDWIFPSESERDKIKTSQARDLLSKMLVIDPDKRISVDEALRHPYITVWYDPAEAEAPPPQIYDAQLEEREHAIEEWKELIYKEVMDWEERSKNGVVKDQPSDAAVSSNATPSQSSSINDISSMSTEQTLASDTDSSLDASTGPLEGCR

Data set [3] relates to MM1.S. The experiment in a line: Antiproliferative activity against human MM1.S cells assessed as inhibition of cell growth rate measured after 72 hrs by CellTiter-Glo luminescent assay. The format is functional. (In general: Cellular ATP, detected with luciferase, serves as a proxy for viable cell number.)
Data set [4] addresses T1, Mitogen-activated protein kinase 14. The experiment in a line: Inhibition of GST-tagged human recombinant p38alpha expressed in Escherichia coli by Z'-LYTE assay.
Data set [5] deals with T3, 1-phosphatidylinositol 3-phosphate 5-kinase (Homo sapiens, UniProt Q9Y2I7). The data set can be described thus: Inhibition of wild type partial length human PIKFYVE (F1512 to C2098 residues) expressed in mammalian expression system at 1 uM by KinomeScan analysis. The gist of the method: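 KINOMEscan (ScanMAX) binding panel of >400 kinases, compound tested at 1 μM; reported as percent inhibition/score.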
T3 sequence (Q9Y2I7 whole entry, the tested form may be a part): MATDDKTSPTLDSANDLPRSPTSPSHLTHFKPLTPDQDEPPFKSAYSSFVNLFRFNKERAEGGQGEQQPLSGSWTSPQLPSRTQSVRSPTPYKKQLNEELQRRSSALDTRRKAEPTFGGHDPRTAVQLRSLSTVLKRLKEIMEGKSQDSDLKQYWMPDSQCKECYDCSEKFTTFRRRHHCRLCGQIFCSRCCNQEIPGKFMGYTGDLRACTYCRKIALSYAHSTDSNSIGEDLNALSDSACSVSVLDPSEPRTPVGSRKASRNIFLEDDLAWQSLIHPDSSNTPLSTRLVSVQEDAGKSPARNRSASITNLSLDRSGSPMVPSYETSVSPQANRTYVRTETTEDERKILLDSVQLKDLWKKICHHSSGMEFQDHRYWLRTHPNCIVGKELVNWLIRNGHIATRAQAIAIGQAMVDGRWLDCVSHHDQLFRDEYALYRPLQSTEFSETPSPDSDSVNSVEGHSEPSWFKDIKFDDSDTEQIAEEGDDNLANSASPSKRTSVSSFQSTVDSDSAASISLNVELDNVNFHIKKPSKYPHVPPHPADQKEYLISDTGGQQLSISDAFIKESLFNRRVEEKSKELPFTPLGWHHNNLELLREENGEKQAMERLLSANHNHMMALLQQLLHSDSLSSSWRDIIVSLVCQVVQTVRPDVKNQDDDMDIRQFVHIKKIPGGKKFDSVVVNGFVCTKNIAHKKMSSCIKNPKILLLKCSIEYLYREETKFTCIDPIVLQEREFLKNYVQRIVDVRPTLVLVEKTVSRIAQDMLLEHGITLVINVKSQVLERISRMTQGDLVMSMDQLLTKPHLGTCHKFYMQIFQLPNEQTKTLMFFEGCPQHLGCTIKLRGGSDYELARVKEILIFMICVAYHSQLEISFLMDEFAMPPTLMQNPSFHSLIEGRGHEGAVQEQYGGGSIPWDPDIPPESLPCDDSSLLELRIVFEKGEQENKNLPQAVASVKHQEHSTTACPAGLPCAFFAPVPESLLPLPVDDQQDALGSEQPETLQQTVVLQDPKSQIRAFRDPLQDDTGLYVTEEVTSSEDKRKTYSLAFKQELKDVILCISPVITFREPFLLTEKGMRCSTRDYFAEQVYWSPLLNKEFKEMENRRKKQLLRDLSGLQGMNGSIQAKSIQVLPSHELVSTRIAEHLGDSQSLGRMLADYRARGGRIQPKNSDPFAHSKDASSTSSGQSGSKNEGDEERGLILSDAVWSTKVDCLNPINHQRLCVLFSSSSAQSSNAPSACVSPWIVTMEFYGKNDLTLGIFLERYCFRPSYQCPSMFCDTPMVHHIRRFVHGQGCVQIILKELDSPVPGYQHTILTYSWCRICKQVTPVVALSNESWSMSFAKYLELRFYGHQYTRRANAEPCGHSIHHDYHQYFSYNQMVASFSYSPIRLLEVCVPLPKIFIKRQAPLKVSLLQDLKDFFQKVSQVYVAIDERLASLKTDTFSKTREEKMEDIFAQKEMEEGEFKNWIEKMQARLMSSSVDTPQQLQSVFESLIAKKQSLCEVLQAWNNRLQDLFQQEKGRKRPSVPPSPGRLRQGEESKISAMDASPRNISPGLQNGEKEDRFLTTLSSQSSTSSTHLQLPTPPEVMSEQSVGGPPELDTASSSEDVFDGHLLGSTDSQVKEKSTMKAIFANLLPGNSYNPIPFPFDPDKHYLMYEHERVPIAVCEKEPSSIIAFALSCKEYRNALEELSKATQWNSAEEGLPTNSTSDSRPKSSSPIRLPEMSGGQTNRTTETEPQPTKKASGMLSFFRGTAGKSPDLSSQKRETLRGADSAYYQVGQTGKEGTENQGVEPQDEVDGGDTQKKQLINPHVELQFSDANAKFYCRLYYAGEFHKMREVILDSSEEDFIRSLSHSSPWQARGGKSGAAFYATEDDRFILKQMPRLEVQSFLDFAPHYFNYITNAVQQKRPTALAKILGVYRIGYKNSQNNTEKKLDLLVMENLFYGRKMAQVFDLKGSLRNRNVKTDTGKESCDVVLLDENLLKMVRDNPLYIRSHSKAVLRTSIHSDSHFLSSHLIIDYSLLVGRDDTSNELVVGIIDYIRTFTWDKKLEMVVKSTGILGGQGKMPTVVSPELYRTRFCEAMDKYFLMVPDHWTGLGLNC

The target of data set [6] is T3, 1-phosphatidylinositol 3-phosphate 5-kinase. The experiment in a line: Inhibition of PIKFYVE in human SUM159 cells at 1 uM by KiNativ Profiling analysis. The format is cell-based. The conditions noted are these: SUM159PT. A digest of the protocol: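 SUM159 cells treated with 1 μM compound, collected, PBS-washed and frozen; lysates probed with ATP/ADP-biotin acyl probe labelling catalytic lysine (KiNativ); protection from labelling measured.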

Data set [7] can be described thus: Half life in human liver microsomes at 1 uM by LC-MS/MS analysis. The format is ADME, Microsome. (In general: Liver microsomes are vesicles of endoplasmic reticulum, rich in cytochrome P450 enzymes.)
Data set [8] can be described thus: Half life in mouse liver microsomes at 1 uM by LC-MS/MS analysis. The format is ADME, Microsome.
The nature of data set [9]: GSH reactivity in potassium phosphate buffer at pH 7.4 assessed as half life at 1 uM by LC-MS/MS analysis. The format is ADME. As to conditions: pH 7.4, 1 µM.
The target of data set [10] is T2, Mitogen-activated protein kinase 9. The experiment in a line: Inhibition of JNK2 in human MM1.S cells at 1 uM by KiNativ Profiling analysis. The format is cell-based. A digest of the protocol: (§1)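 MM.1S cells treated with 1 μM compound, collected, PBS-washed, frozen; KiNativ lysate profiling with ATP/ADP-biotin probe labelling conserved catalytic lysine.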
Target sequence in this assay (P45984 whole entry, looked up, the tested form may be a part): as the sequence (P45984 whole entry, the tested form may be a part) above
Data set [11] deals with T3, 1-phosphatidylinositol 3-phosphate 5-kinase. The experiment in a line: Inhibition of PIKFYVE in human MDA-MB-231 cells assessed as vacuole formation upto 4 uM measured after 3 days by bright field microscopy. The format is cell-based. The conditions noted are these: time 3.0 day. A digest of the protocol:
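MDA-MB-231 cells (DMEM, 10% FBS) seeded, next day treated with inhibitor or DMSO; after 3 days imaged by bright-field microscopy at 20× for vacuoles.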

For data set [12], the target named is T2, Mitogen-activated protein kinase 9. The data set can be described thus: Covalent binding affinity to JNK2 in human MM1.S cells at 500 nM incubated for 6 hrs by biotin-JNK-IN-7 probe based pull-down competition based analysis. The format is cell-based. A digest of the protocol: (§2)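 MM.1S cells exposed to compound or DMSO 6 h; lysed in HEPES pH 7.4/NP-40 buffer; lysates incubated with 1 μM biotin-JNK-IN-7 overnight at 4 °C then 2 h room temperature; streptavidin pull-down 2–3 h at 4 °C; bound JNK1/JNK2 detected by western blot.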
Target sequence in this assay (P45984 whole entry, looked up, the tested form may be a part): as the sequence (P45984 whole entry, the tested form may be a part) above

Data set [13] addresses T4, Mitogen-activated protein kinase 8 (Homo sapiens, UniProt P45983). The data set can be described thus: Covalent binding affinity to JNK1 in human MM1.S cells at 2 uM incubated for 6 hrs by biotin-JNK-IN-7 probe based pull-down competition based analysis. The format is cell-based. A digest of the protocol:
as §2

In data set [14] the test system is MM1.S. The experiment in a line: Induction of apoptosis in human MM1.S cells assessed as increase in PARP cleavage at 0.5 to 2.5 uM incubated for 24 hrs by immunoblot analysis. As to conditions: dose 0.5-2.5 µM. The format is functional, cell-based.
In data set [15] the test system is MM1.S. The experiment in a line: Induction of apoptosis in human MM1.S cells assessed as increase in caspase-3 cleavage at 0.5 to 2.5 uM incubated for 24 hrs by immunoblot analysis. The conditions noted are these: dose 0.5-2.5 µM. The format is functional, cell-based.
Data set [16] has as its system MM1.S. The experiment in a line: Induction of apoptosis in human MM1.S cells at 250 nM by AnnexinV/PI staining based flow cytometry. The format is functional, cell-based.
A short description of data set [17]: Antiproliferative activity against wild type human ANBL-6 cells assessed as inhibition of cell growth incubated for 72 hrs by CellTiter-Glo luminescent assay. The conditions noted are these: ANBL-6, 72 h. The format is functional, cell-based.
Data set [18] is described as follows: Antiproliferative activity against Bortezomib-resistant human ANBL-6 cells assessed as inhibition of cell growth incubated for 72 hrs by CellTiter-Glo luminescent assay. The format is functional, cell-based. As to conditions: ANBL-6, 72 h.
Data set [19] relates to MM1.S. The data set can be described thus: Antiproliferative activity against human MM1.S cells overexpressing wild type JNK2 assessed as inhibition of cell growth rate measured after 72 hrs by CellTiter-Glo luminescent assay. The format is functional, cell-based.
For data set [20], the system named is MM1.S. The format is functional, cell-based. As to conditions: Homo sapiens, time 72.0 hrs.
Data set [21] deals with MM1.S. The experiment in a line: Antiproliferative activity against human MM1.S cells assessed as inhibition of cell growth rate pretreated for 1 hr with JNK2 inhibitor, CC930 followed by incubation with drug and measured after 72 hrs by CellTiter-Glo luminescent assay. The format is functional, cell-based. The gist of the method: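 MM.1S cells seeded 4000 cells/well, pretreated with 10 μM CC930, then exposed to inhibitor for 72 h; CellTiter-Glo luminescence, GR values from GR calculator; three biological replicates.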

Data set [22] can be described thus: Antiproliferative activity against human HAP1 cells assessed as inhibition of cell growth incubated for 3 days by CellTiter-Glo luminescent assay. As to conditions: HAP1, 72 h. The format is functional, cell-based.
Data set [23] can be described thus: Antiproliferative activity against human HAP1 cells transfected with sgGFP assessed as inhibition of cell growth incubated for 3 days by CellTiter-Glo luminescent assay. As to conditions: HAP1, 72 h. The format is functional, cell-based.
The nature of data set [24]: Antiproliferative activity against JNK knock-out human HAP1 cells transfected with sgJNK#1 assessed as inhibition of cell growth incubated for 3 days by CellTiter-Glo luminescent assay. As to conditions: HAP1, 72 h. The format is functional, cell-based.
Data set [25] in a line: Antiproliferative activity against JNK knock-out human HAP1 cells transfected with sgJNK#2 assessed as inhibition of cell growth incubated for 3 days by CellTiter-Glo luminescent assay. As to conditions: HAP1, 72 h. The format is functional, cell-based.
For data set [26], the target named is T4, Mitogen-activated protein kinase 8. The data set can be described thus: Inhibition of His-tagged human recombinant JNK1 expressed in insect cells incubated for 1 hr in presence of ATP by Z'-Lyte assay relative to control. As to conditions: Insect cell.
In data set [27] the target is T2, Mitogen-activated protein kinase 9. The data set can be described thus: Inhibition of His-tagged human recombinant JNK2 expressed in baculovirus expression system incubated for 1 hr in presence of ATP by Z'-Lyte assay relative to control.
Target sequence in this assay (P45984 whole entry, looked up, the tested form may be a part): as the sequence (P45984 whole entry, the tested form may be a part) above
Data set [28] addresses Mitogen-activated protein kinase 10 (Homo sapiens) (UniProt P53779). The data set can be described thus: Inhibition of GST-tagged human recombinant JNK3 expressed in insect cells incubated for 1 hr in presence of ATP by Z'-lyte assay relative to control. The conditions noted are these: Insect cell.
Data set [29] addresses T4, Mitogen-activated protein kinase 8. The experiment in a line: Inhibition of JNK1 in human MM1.S cells at 1 uM by KiNativ Profiling analysis. The format is cell-based. The gist of the method: as §1
The target in data set [30] is Mitogen-activated protein kinase 10 (Homo sapiens) (UniProt P53779). The data set can be described thus: Inhibition of JNK3 in human MM1.S cells at 1 uM by KiNativ Profiling analysis. The format is cell-based. The gist of the method: as §1
Mitogen-activated protein kinase 10 (Homo sapiens), sequence (P53779 whole entry): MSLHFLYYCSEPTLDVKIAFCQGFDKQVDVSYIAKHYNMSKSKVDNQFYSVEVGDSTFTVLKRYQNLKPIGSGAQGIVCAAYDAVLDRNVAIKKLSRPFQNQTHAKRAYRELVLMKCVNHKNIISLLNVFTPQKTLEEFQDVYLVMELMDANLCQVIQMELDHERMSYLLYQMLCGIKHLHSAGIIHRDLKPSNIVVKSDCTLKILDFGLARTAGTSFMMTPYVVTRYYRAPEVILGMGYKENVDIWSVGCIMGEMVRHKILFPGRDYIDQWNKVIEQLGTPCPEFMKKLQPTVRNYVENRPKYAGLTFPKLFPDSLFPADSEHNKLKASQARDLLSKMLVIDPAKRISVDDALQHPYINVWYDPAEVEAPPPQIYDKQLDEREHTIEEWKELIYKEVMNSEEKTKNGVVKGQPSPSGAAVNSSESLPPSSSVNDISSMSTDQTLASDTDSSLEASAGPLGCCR

T4 sequence (P45983 whole entry): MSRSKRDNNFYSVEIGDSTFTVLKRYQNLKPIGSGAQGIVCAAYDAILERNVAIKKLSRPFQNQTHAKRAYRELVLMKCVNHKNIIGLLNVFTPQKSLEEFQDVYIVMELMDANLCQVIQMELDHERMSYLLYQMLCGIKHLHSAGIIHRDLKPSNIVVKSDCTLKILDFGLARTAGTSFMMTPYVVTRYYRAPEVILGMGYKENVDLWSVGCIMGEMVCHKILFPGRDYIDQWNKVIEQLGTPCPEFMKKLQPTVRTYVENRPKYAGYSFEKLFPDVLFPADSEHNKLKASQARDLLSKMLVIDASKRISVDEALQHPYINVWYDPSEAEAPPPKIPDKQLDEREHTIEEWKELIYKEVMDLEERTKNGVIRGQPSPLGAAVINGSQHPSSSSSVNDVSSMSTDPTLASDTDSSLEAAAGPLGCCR
T1 sequence (Q16539 whole entry, the tested form may be a part): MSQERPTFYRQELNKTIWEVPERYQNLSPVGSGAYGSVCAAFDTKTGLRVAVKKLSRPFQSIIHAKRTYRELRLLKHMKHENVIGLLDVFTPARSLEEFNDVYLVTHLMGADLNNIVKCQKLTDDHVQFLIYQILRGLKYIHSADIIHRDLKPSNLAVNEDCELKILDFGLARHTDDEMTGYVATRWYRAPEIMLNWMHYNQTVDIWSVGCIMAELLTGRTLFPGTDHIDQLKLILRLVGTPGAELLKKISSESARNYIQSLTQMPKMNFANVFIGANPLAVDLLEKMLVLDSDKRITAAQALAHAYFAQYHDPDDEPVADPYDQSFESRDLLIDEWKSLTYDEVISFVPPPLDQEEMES

As for `C[C@H]1CN(C(=O)c2ccc(NC(=O)CCCN(C)C)cc2)C[C@H]1Nc1nccc(-c2c(-c3ccccc3)nn3ccccc23)n1`, in data set [1], the inhibition result is “Active”. In addition, the results for the IC50 in data set [2] and in data set [4] were 1700 nM and 15 nM, respectively. Moreover, the outcome in data set [3] was inactive.

In data set [5], `C[C@H]1CN(C(=O)c2ccc(NC(=O)/C=C/CN(C)C)cc2)C[C@H]1Nc1nccc(-c2c(-c3ccccc3)nn3ccccc23)n1` returned an inhibition of 44%. Besides, the inhibition entry in data set [6] and in [11] was “inactive” throughout. In addition, the t1/2 in [7] was determined as 16 min; in data set [8], 11 min; in data set [9], 46 min. Moreover, the inhibition entry in [10], in data set [1], in [29] and in data set [30] was “Active” in each case. Moreover, the outcome in data set [12], in [13], in [14], in [15], in data set [16] and in data set [19] was Active. Besides, the result in [20] and in data set [21] was Active. Besides, in data set [3], the GR50 worked out at 200 nM. Moreover, the IC50 in [17] turned out to be 120 nM; in data set [18] it was 96 nM; in data set [22] it was 529 nM; in data set [23], 976 nM; in data set [24] it was 1110 nM; in data set [25], 846 nM. For the same compound, in data set [4], the IC50 turned out to be 15 nM. Also, the Imax in data set [26] is 85%; in data set [27], 98%; in [28], 68%.

The term inhibition denotes the change of the read-out against control, counted positive when it falls. The term IC50 denotes the concentration that inhibits the measured activity by half.
